# Results pooled from the literature.
# Compare with care: the assays were run in different laboratories.
# Read-out: cell growth or viability
Structure (SMILES),cell line,method,time,IC50
CNC(=S)N/N=C/c1cccc2cc3ccccc3nc12,SK-BR-3,MTT,48 h,41800 nM
Cc1sc2c(c1C)C(c1ccc(Cl)cc1)=N[C@@H](CC(=O)NCCCCNC(=O)COc1cccc3c1C(=O)N(C1CCC(=O)NC1=O)C3=O)c1nnc(C)n1-2 (stereo partly drawn),SK-BR-3,CCK-8,72 h,> 10000 nM
CCS(=O)(=O)Nc1ccc(Oc2ccc(F)cc2F)c(-c2cn(C)c(=O)c3[nH]ccc23)c1,MP41,ATP luminescence,72 h,99.6 nM
C[C@H]1[C@H](C)CC[C@]2(C)CC[C@]3(C)C(=CC(=O)[C@@H]4[C@@]5(C)CC[C@@H](O)[C@](C)(C(=O)NCc6cn(-c7cccc(C(F)(F)F)c7)nn6)[C@@H]5CC[C@]43C)[C@H]12,HDF,MTT,24 h,116000 nM
O=[N+]([O-])c1ccc(NC(=S)N/N=C/c2cccc3cc4ccccc4nc23)cc1,SK-BR-3,MTT,48 h,> 50000 nM
C[C@H]1COCCN1c1nc(N2CCOC[C@@H]2C)c2ccc(-c3cccc(C(=O)NCCOCCOCCOCCONC(=O)c4ccc(F)c(F)c4Nc4ccc(I)cc4F)c3)nc2n1,D54,WST-1,72 h,22800 nM
FC(F)(F)c1cc(OCc2cc(-c3ccccn3)no2)c2ccccc2n1,HL-60,MTS,72 h,> 100000 nM
Cc1noc(C)c1-c1cc(C(O)(c2ccccn2)c2ccccn2)c2nc(C3CC3)[nH]c2c1,MP41,ATP luminescence,72 h,104 nM
FC(F)(F)c1cc(OCc2cc(-c3ccc(Cl)cc3Cl)no2)c2ccccc2n1,HL-60,MTS,72 h,> 100000 nM
COc1cc(C(=O)c2nc(-c3cccc4[nH]ccc34)c[nH]2)cc2c1OC=CO2,M14,MTS,72 h,7.3 nM
Nc1ccccc1NC(=O)c1ccc(Cn2cnc3c(Nc4ccc(Cl)cc4)ncnc32)cc1,HL-60,MTT,72 h,1110 nM
C[C@H]1[C@H](C)CC[C@]2(C)CC[C@]3(C)C(=CC(=O)[C@@H]4[C@@]5(C)CC[C@@H](O)[C@](C)(C(=O)NCc6cn(-c7ccc(Cl)cc7)nn6)[C@@H]5CC[C@]43C)[C@H]12,HDF,MTT,24 h,191000 nM
CC(=O)O[C@H]1C(=O)[C@@]2(C)[C@H]([C@H](OC(=O)c3ccccc3)[C@]3(O)C[C@H](OC(=O)[C@H](O)[C@@H](NC(=O)c4ccccc4)c4ccccc4)C(C)=C1C3(C)C)[C@]1(OC(C)=O)CO[C@@H]1C[C@@H]2O,M14,MTS,72 h,0.2 nM
Cc1noc2c1-c1ccc(-c3cnn(C)c3)cc1C(c1ccc(Cl)cc1)=N[C@H]2CC(N)=O,MP41,ATP luminescence,72 h,376 nM
COc1ccccc1-n1cc(CNC(=O)[C@@]2(C)[C@H](O)CC[C@@]3(C)[C@H]2CC[C@]2(C)[C@@H]3C(=O)C[C@@H]3[C@@H]4[C@@H](C)[C@H](C)CC[C@]4(C)CC[C@]32C)nn1,HDF,MTT,24 h,105000 nM
COc1cccc2c1C(=O)c1c(O)c3c(c(O)c1C2=O)C[C@@](O)(C(=O)CO)C[C@@H]3O[C@H]1C[C@H](N)[C@H](O)[C@H](C)O1,CHO-K1,ATP luminescence,72 h,340 nM
O=c1cc(OCc2cc(-c3ccccn3)no2)c2ccccc2o1,HL-60,MTS,72 h,> 100000 nM
COc1cccc(NC(=S)N/N=C/c2cccc3cc4ccccc4nc23)c1,SK-BR-3,MTT,48 h,> 50000 nM
CC1CCC(C(C)C)C(OC2=C(Cl)C(=O)c3ccccc3C2=O)C1 (stereo not drawn),SK-BR-3,MTT,24 h,4 µg/mL
FC(F)(F)c1ccc(-c2cc(COc3cc(C(F)(F)F)nc4ccccc34)on2)cc1,HL-60,MTS,72 h,> 100000 nM
COc1cc(C(=O)c2nc(-c3ccnc4[nH]ccc34)c[nH]2)cc(OC)c1OC,M14,MTS,72 h,15.8 nM
N/C(=N\O)c1ccc(-c2cc(CNc3cccc4cccnc34)on2)cc1,HL-60,MTS,72 h,2800 nM
COc1cc(C(=O)c2nc(-c3cccc4c3CC(=O)N4)c[nH]2)cc(OC)c1OC,M14,MTS,72 h,9.5 nM
NC1=NN(c2ccc([N+](=O)[O-])cc2[N+](=O)[O-])C(=O)C1N=Nc1ccccc1C(=O)O (stereo not drawn),Vero,MTT,72 h,54400 nM
CC(C)C[C@H](NC(=O)[C@H](Cc1ccccc1)NC(=O)c1cnccn1)B(O)O,MP41,ATP luminescence,72 h,4.34 nM
O=C(NO)c1ccc(Cn2cnc3c(Nc4ccc(Cl)cc4)ncnc32)cc1,U-266,MTT,72 h,630 nM
COc1cc(C(=O)c2nc(-c3cccc4cc[nH]c34)c[nH]2)cc(OC)c1OC,M14,MTS,72 h,27.3 nM
C/C(=N/NC(=O)c1cn(-c2ccccc2)nc1-c1ccc(F)cc1)c1c(O)cc(C)oc1=O,Vero,MTT,48 h,191000 nM
O=[N+]([O-])c1ccc(Sc2cccc[n+]2[O-])c2nonc12,MP41,ATP luminescence,72 h,2590 nM
O=C(NO)c1ccc(Cn2cnc3c(Nc4cccc([N+](=O)[O-])c4)ncnc32)cc1,U-266,MTT,72 h,310 nM
C[C@H]1[C@H](C)CC[C@]2(C)CC[C@]3(C)C(=CC(=O)[C@@H]4[C@@]5(C)CC[C@@H](O)[C@](C)(C(=O)NCc6cn(-c7ccccc7C(F)(F)F)nn6)[C@@H]5CC[C@]43C)[C@H]12,HDF,MTT,24 h,103000 nM
O=C(NO)c1ccc(Cn2cnc3c(Nc4ccc(F)c(Cl)c4)ncnc32)cc1,U-266,MTT,72 h,1460 nM
CO[C@H]1[C@H](O[C@H]([C@H]2O[C@@H](n3ccc(=O)[nH]c3=O)[C@H](O)[C@@H]2O)[C@H](NCCCNC(=O)[C@@H](NC(=O)[C@@H](NC(=O)N[C@H](C(=O)O)C(C)C)[C@@H]2CCN=C(N)N2)[C@@H](O)C(C)C)C(=O)O)O[C@H](CN)[C@H]1O,SK-BR-3,WST-1,,> 35000 nM
COc1ccc(NC(=S)N/N=C/c2cccc3cc4ccccc4nc23)cc1,SK-BR-3,MTT,48 h,> 50000 nM
Cc1[nH]c2ccccc2c1CCNCc1ccc(/C=C/C(=O)NO)cc1,MP41,ATP luminescence,72 h,14.3 nM
COc1cc(C(=O)c2nc(-c3cccc4[nH]ccc34)c(C)[nH]2)cc(OC)c1OC,M14,MTS,72 h,17.2 nM
Cc1ccc(C(C)C)c(OC2=C(Cl)C(=O)c3ccccc3C2=O)c1,SK-BR-3,MTT,24 h,> 60 µg/mL
Nc1ccccc1NC(=O)c1ccc(Cn2cnc3c(Nc4ccc(Br)cc4F)ncnc32)cc1,U-266,MTT,72 h,460 nM
COc1cc(C(=O)c2nc(-c3cccc4[nH]ccc34)c[nH]2)cc2c1OCO2,M14,MTS,72 h,3.6 nM
